In general, tissue uptake refers to the share of the injected amount in each gram of the tissue.

Results on five compounds are retold here after paper PMC7408314 (Inorganic chemistry, 2020).

A short description of data set [1]: In vitro mouse serum challenge. It is filed as in vitro ADME. The following applies: 37 °C, at least six half-lives of scandium-44 (24 h). A digest of the protocol: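 Scandium-44-labelled complex (free chelator or its PSMA-617 conjugate, labelled at ambient temperature in 0.5 M NH₄OAc) mixed with an equal volume of mouse serum and held at 37 °C. Aliquots taken at 0.5, 4, 8 and 24 h, run on iTLC-SA in 0.4 M sodium citrate pH 4.5 beside free ⁴⁴Sc-in-serum control. Intact fraction calculated from baseline versus solvent-front peak areas.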

Data set [2] deals with PC3-PIP (PSMA+) and PC3-Flu (PSMA−) tumor-bearing nude mice. The following applies: 7.4 vs 74 GBq/μmol.
Data set [3] in a line: in vivo. The following applies: male, nude, mouse, tumor (PSMA+, PC3-PIP), intravenous, total radioactivity, tumor retention.
The conditions of data set [4]: [L] = 10 μM, [M] = 1 μM, pH = 7.4; cited from earlier work.
The conditions of data set [5]: cited from earlier work.
The conditions of data set [6]: protonated tertiary amine in the pyridyl backbone; cited from earlier work.
For data set [7] the following is noted: cited from earlier work. The source holds these as a separate data set.
For data set [8] the following is noted: cited from earlier work. The source holds these as a separate data set.
Data set [9] deals with PSMA on PC3-PIP (PSMA+) cells (Homo sapiens, UniProt Q04609). As to the kind of experiment: Receptor saturation binding assay on prostate cancer cells. The following applies: 2 h incubation.
PSMA on PC3-PIP (PSMA+) cells, sequence (Q04609 whole entry): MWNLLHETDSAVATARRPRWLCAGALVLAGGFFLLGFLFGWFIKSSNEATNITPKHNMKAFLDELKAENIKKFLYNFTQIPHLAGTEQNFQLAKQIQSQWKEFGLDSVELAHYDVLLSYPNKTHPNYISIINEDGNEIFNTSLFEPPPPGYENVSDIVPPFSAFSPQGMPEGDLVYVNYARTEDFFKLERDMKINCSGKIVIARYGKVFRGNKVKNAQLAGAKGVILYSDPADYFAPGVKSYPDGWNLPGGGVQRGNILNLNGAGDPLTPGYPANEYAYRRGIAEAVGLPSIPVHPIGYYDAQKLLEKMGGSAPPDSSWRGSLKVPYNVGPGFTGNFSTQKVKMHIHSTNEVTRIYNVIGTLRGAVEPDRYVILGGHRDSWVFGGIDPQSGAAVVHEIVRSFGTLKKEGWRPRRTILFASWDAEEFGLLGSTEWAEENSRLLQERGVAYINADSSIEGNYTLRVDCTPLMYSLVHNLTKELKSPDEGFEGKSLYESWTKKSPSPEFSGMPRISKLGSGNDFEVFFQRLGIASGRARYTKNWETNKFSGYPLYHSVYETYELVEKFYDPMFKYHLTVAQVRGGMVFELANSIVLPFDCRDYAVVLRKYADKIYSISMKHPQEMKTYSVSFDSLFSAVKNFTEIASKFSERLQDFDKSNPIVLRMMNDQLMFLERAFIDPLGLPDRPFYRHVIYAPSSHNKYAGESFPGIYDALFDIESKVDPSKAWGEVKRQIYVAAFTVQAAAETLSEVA

As for `O=C(O)CC[C@H](NC(=O)N[C@@H](CCCCNC(=O)[C@H](Cc1ccc2ccccc2c1)NC(=O)[C@H]1CC[C@H](CNC(=O)CCCCCCOc2cc(CN(CC(=O)O)Cc3cccc(C(=O)O)n3)nc(CN(CC(=O)O)Cc3cccc(C(=O)O)n3)c2)CC1)C(=O)O)C(=O)O` [[^44Sc][Sc(pypa-C7-PSMA617)], metal not drawn], the “transchelation in mouse serum” value in [1] is reported as < 1%. Also, in [2], the “effect of lower apparent molar activity on kidney accumulation” value is reported as “brought down the kidney accumulation by more than half”. Also, the tissue uptake in [3] (after about four half-lives of scandium-44, 7.4 GBq/μmol) is 14.9 ± 1.7 %ID/g; in [3] (after about four half-lives of scandium-44, 74 GBq/μmol), 20 ± 0.6 %ID/g.
As for `O=C(O)CN1CCN(CC(=O)O)CCN(CC(=O)O)CCN(CC(=O)O)CC1` [DOTA, 1,4,7,10-tetraazacyclododecane-1,4,7,10-tetraacetic acid], in [4], the “pSc (pM), −log [M]free” value is on record as 23.9.
For the compound `O=C(O)CN(Cc1cccc(CN(CC(=O)O)Cc2cccc(C(=O)O)n2)n1)Cc1cccc(C(=O)O)n1` [H4pypa], the “complex stability pM with In^3+” value in data set [5] is reported as 30.5. Besides, in data set [6], the “highest pKa” value is recorded as 7.78. In addition, in data set [7], the “complex stability pM with Lu^3+” value is 22.6. Also, the “complex stability pM with La^3+” value in data set [8] was 19.9.
As for `O=C(O)CC[C@H](NC(=O)N[C@@H](CCCCNC(=O)[C@H](Cc1ccc2ccccc2c1)NC(=O)[C@H]1CC[C@H](CNC(=O)CCCCCCOc2cc(CN(CC(=O)O)Cc3cccc(C(=O)O)n3)nc(CN(CC(=O)O)Cc3cccc(C(=O)O)n3)c2)CC1)C(=O)O)C(=O)O` [H4pypa-C7-PSMA617], the Bmax in data set [9] was 7.84 ± 0.37 fmol/mg.
On to `CC1(N(CC(=O)O)CC(=O)O)CN(CC(=O)O)CCN(CC(=O)O)C1` [AAZTA, 6-[bis(hydroxycarbonyl-methyl)amino]-1,4-bis-(hydroxycarbonylmethyl)-6-methylperhydro-1,4-diaze-pine], for which the “pSc (pM), −log [M]free” value in data set [4] was 24.7.
